One data set deals with Cannabinoid receptor 1 (Homo sapiens, UniProt P21554). As to the kind of experiment: Binding affinity to human CB1 receptor.
Data set [1] concerns the target T1, Cannabinoid receptor 2 (Homo sapiens, UniProt P34972). Briefly: Binding affinity to human CB2 receptor.
In data set [2] the test system is Mus musculus. Briefly: Reduction of food intake in DIO mouse model at 3 mg/kg, po after 2 hrs relative to control. Set-up: scale not given: the % may be the effect or the level left. The data set is classed as functional. The gist of the method: (§1)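 Fed diet-induced obese mice; oral dosing 1 h before dark onset; food intake measured at 2, 4, 6 and 24 h and expressed as percent reduction versus vehicle-treated mice; significance threshold p<0.05.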

Data set [3] deals with Mus musculus. Briefly: Reduction of food intake in DIO mouse model at 3 mg/kg, po after 4 hrs relative to control. Format: functional. Set-up: scale not given: the % may be the effect or the level left. The method, boiled down: as §1
Data set [4] concerns Mus musculus. As to the kind of experiment: Reduction of food intake in DIO mouse model at 3 mg/kg, po after 6 hrs relative to control. Format: functional. Set-up: scale not given: the % may be the effect or the level left. The gist of the method: as §1
Data set [5] relates to Mus musculus. Briefly: Reduction of food intake in DIO mouse model at 3 mg/kg, po after 24 hrs relative to control. The data set is classed as functional. Also noted: scale not given: the % may be the effect or the level left. The gist of the method: as §1
Data set [6] is described as follows: Drug level in DIO mouse plasma at 3 mg/kg, po after 24 hrs. Format: ADME, organism-based. Also noted: dose 3 mg/kg, route oral. The settings on record: read-out: Drug uptake. The method, boiled down:
(§2)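 Diet-induced obese mice dosed orally at 3 mg/kg, 1 h before dark onset; total drug concentrations in plasma (ng/mL) and brain (ng/g) measured at the 24-h time point.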

Data set [7] is described as follows: Drug level in DIO mouse brain at 3 mg/kg, po after 24 hrs. The data set is classed as ADME, organism-based. Set-up: dose 3 mg/kg, route oral. Particulars: read-out: Drug uptake. The method, boiled down: as §2
Data set [8] addresses T1, Cannabinoid receptor 2. Briefly: Binding affinity to human CB2 receptor at 1 uM.

Sequence of Cannabinoid receptor 1 (P21554 whole entry): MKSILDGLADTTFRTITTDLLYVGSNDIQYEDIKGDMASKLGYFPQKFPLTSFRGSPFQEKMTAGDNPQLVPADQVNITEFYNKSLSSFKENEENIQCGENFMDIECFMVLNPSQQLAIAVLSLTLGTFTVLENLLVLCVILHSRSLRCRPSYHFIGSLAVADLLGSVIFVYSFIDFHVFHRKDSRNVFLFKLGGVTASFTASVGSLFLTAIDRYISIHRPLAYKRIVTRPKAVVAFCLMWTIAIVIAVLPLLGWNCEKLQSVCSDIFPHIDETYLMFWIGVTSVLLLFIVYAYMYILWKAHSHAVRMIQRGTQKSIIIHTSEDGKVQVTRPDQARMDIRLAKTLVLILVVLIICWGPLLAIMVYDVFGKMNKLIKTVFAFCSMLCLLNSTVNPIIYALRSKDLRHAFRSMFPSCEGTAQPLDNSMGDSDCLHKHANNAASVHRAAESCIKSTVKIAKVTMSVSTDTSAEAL
T1 sequence (P34972 whole entry): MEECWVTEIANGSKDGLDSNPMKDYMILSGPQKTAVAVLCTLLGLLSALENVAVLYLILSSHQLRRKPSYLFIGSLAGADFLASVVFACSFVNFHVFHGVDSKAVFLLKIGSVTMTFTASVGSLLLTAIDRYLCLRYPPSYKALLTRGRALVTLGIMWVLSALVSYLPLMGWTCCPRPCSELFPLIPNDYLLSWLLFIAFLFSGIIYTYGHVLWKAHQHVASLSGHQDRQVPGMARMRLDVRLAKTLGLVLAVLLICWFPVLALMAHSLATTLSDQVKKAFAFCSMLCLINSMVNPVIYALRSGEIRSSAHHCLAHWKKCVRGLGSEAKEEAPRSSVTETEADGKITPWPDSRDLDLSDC

`CS(=O)(=O)N1CCN(C[C@@H]2CC[C@@H](c3ccc(Cl)cc3Cl)N(c3ccc(Cl)cc3)C2)CC1`: the Ki – broadly, the equilibrium dissociation constant of an inhibitor or competing ligand from its target – on Cannabinoid receptor 1 is 0.69 µM; on Cannabinoid receptor 2 [1] it was over 1.85 µM.
Consider `O=S(=O)(NCCC1CCC(c2ccc(Cl)cc2Cl)N(c2ccc(Cl)cc2)C1)C1CC1` (stereo in doubt; 14f), for which the results for the Ki on Cannabinoid receptor 1 and at Cannabinoid receptor 2 [1] were 0.0034 µM and over 2.4 µM, respectively. For the same molecule, the Activity in the data set with Mus musculus [2] is 39%; with Mus musculus [3] it was 37%; in the data set on Mus musculus [4], 38%; with Mus musculus [5], 37%. The concentration at 24 h in [6] was determined as 15 ng/mL; in [7], 66 ng/g.
Consider `O=S(=O)(NC[C@@H]1CC[C@@H](c2ccc(Cl)cc2Cl)N(c2ccc(Cl)cc2)C1)c1cccnc1`, for which the figures for the Ki at Cannabinoid receptor 1 and on Cannabinoid receptor 2 [1] were 0.006 µM and over 1.85 µM, respectively.
As to `CC(C)CCNS(=O)(=O)[C@@H]1CC[C@@H](c2ccc(Cl)cc2Cl)N(c2ccc(Cl)cc2)C1`, the Ki at Cannabinoid receptor 1 was determined as 0.0091 µM; on Cannabinoid receptor 2 [1] it was 1.38 µM.
The matching figures for `NCC[C@@H]1CC[C@@H](c2ccc(Cl)cc2Cl)N(c2ccc(Cl)cc2)C1`: 0.061 µM and over 2.22 µM.
Turning to `CC(C)(C)CC(=O)N1CCN(C[C@@H]2CC[C@@H](c3ccc(Cl)cc3Cl)N(c3ccc(Cl)cc3)C2)CC1`, the Ki on Cannabinoid receptor 1 is 0.013 µM; on Cannabinoid receptor 2 [1] it was over 2.4 µM. The Activity with Mus musculus [2] came out at 0%; with Mus musculus [3], 0%; with Mus musculus [4] it was 3%; with Mus musculus [5], 9%. Further, in [6], the concentration at 24 h came to 1 ng/mL.
On to `N#Cc1ccc(S(=O)(=O)NCC[C@@H]2CC[C@@H](c3ccc(Cl)cc3Cl)N(c3ccc(Cl)cc3)C2)cc1`, for which the figures for the Ki at Cannabinoid receptor 1 and at Cannabinoid receptor 2 [1] were 0.0042 µM and over 2.22 µM, respectively.
On to `CC(=O)N1CCN(C[C@@H]2CC[C@@H](c3ccc(Cl)cc3Cl)N(c3ccc(Cl)cc3)C2)CC1`, for which the Ki at Cannabinoid receptor 1 was 0.451 µM; on Cannabinoid receptor 2 [1], over 1.85 µM.
On to `Fc1ccc(C[C@H]2CC[C@H](c3ccc(Cl)cc3)N(c3ccc(Cl)cc3Cl)C2)cc1F` (relative stereo), for which the Ki is 0.467 µM at Cannabinoid receptor 1 and over 1.85 µM on Cannabinoid receptor 2 [1].
Turning to `O=S(=O)(NCCC1CCC(c2ccc(Cl)cc2Cl)N(c2ccc(Cl)cc2)C1)C1CC1` (single isomer, unassigned; enantiomer 2), the Ki is 0.057 µM at Cannabinoid receptor 1 and over 2.4 µM on Cannabinoid receptor 2 [1].
Consider `CC(C)(C)OC(=O)N1CCN(C[C@@H]2CC[C@@H](c3ccc(Cl)cc3Cl)N(c3ccc(Cl)cc3)C2)CC1`, for which the Ki on Cannabinoid receptor 1 is 0.008 µM; at Cannabinoid receptor 2 [1] it was over 1.85 µM.
Turning to `N#Cc1ccc(C(=O)NCC[C@@H]2CC[C@@H](c3ccc(Cl)cc3Cl)N(c3ccc(Cl)cc3)C2)cc1`, the Ki was 0.0051 µM at Cannabinoid receptor 1 and over 2.45 µM at Cannabinoid receptor 2 [1].
In turn, `CCCS(=O)(=O)NC[C@@H]1CC[C@@H](c2ccc(Cl)cc2Cl)N(c2ccc(Cl)cc2)C1` displayed a Ki on Cannabinoid receptor 1 of 0.048 µM. In addition, the inhibition (usually the percentage by which the read-out fell short of the control) on Cannabinoid receptor 2 [8] amounted to 25%.
As to `O=S(=O)(NC[C@@H]1CC[C@@H](c2ccc(Cl)cc2Cl)N(c2ccc(Cl)cc2)C1)c1cccc2ccccc12`, the Ki at Cannabinoid receptor 1 was 0.0023 µM. The inhibition at Cannabinoid receptor 2 [8] came to 5%.
`Fc1ccc(C[C@@H]2CC[C@H](c3ccc(Cl)cc3)N(c3ccc(Cl)cc3)C2)cc1F` (relative stereo): the figures for the Ki at Cannabinoid receptor 1 and on Cannabinoid receptor 2 [1] were over 1.64 µM and over 1.85 µM, respectively.
The matching figures for `Fc1ccc(C[C@H]2CC[C@H](c3ccc(Cl)cc3Cl)N(c3ccc(Cl)cc3)C2)cc1F` (relative stereo): 0.015 µM and over 1.85 µM.
For the molecule `O=C(NC1CCC1)[C@@H]1CC[C@@H](c2ccc(Cl)cc2Cl)N(c2ccc(Cl)cc2)C1`, the figures for the Ki on Cannabinoid receptor 1 and at Cannabinoid receptor 2 [1] were 0.033 µM and 1.38 µM, respectively.
Regarding `O=C(NCc1ccc(Cl)cc1)[C@@H]1CC[C@@H](c2ccc(Cl)cc2Cl)N(c2ccc(Cl)cc2)C1`, the Ki was 0.063 µM on Cannabinoid receptor 1 and over 1.85 µM at Cannabinoid receptor 2 [1].
On to `Clc1ccc(N2C[C@H](CN3CCNCC3)CC[C@H]2c2ccc(Cl)cc2Cl)cc1`, for which the Ki at Cannabinoid receptor 1 was 0.554 µM; at Cannabinoid receptor 2 [1], over 2 µM.
The corresponding values for `CC(C)(C)CCN1CCN(C[C@@H]2CC[C@@H](c3ccc(Cl)cc3Cl)N(c3ccc(Cl)cc3)C2)CC1` are 0.057 µM and over 1.5 µM.
The corresponding values for `O=C1[C@H](Cc2ccc(F)c(F)c2)CC[C@H](c2ccc(Cl)cc2)N1c1ccc(Cl)cc1` (relative stereo) are 0.714 µM and over 1.78 µM.
Regarding `O=S(=O)(NCC[C@@H]1CC[C@@H](c2ccc(Cl)cc2Cl)N(c2ccc(Cl)cc2)C1)C1CC1`, the figures for the Ki at Cannabinoid receptor 1 and on Cannabinoid receptor 2 [1] were 0.0038 µM and over 2.22 µM, respectively.
As for `O=S(=O)(C1CC1)N1CCN(C[C@@H]2CC[C@@H](c3ccc(Cl)cc3Cl)N(c3ccc(Cl)cc3)C2)CC1`, the Ki is 0.044 µM at Cannabinoid receptor 1 and over 2.22 µM at Cannabinoid receptor 2 [1].
`O=C(NC1CCCCC1)[C@@H]1CC[C@@H](c2ccc(Cl)cc2Cl)N(c2ccc(Cl)cc2)C1`: the figures for the Ki on Cannabinoid receptor 1 and on Cannabinoid receptor 2 [1] were 0.018 µM and 0.368 µM, respectively.
On to `NC[C@@H]1CC[C@@H](c2ccc(Cl)cc2Cl)N(c2ccc(Cl)cc2)C1`, for which the Ki at Cannabinoid receptor 1 is 0.133 µM; on Cannabinoid receptor 2 [1], over 1.85 µM.
On to `O=S(=O)(C[C@@H]1CC[C@@H](c2ccc(Cl)cc2Cl)N(c2ccc(Cl)cc2)C1)NC1CCCCC1`, for which the values for the Ki at Cannabinoid receptor 1 and on Cannabinoid receptor 2 [1] were 0.035 µM and 1.25 µM, respectively.
The corresponding values for `CC(=O)NCC[C@@H]1CC[C@@H](c2ccc(Cl)cc2Cl)N(c2ccc(Cl)cc2)C1` are 0.042 µM and over 2.4 µM.
As to `O=S(=O)(NC[C@@H]1CC[C@@H](c2ccc(Cl)cc2Cl)N(c2ccc(Cl)cc2)C1)C1CC1`, the values for the Ki on Cannabinoid receptor 1 and on Cannabinoid receptor 2 [1] were 0.158 µM and over 1.85 µM, respectively.
The matching figures for `O=C1[C@@H](Cc2ccc(F)c(F)c2)CC[C@H](c2ccc(Cl)cc2Cl)N1c1ccc(Cl)cc1` (relative stereo): 0.109 µM and over 1.68 µM.
Regarding `N#Cc1ccc(C(=O)NC[C@@H]2CC[C@@H](c3ccc(Cl)cc3Cl)N(c3ccc(Cl)cc3)C2)cc1`, the Ki on Cannabinoid receptor 1 was 0.005 µM; at Cannabinoid receptor 2 [1], 1.41 µM. In addition, the Activity is listed as 22% in the data set with Mus musculus [2], 22% in the data set on Mus musculus [3], 24% in the data set on Mus musculus [4] and 10% in the data set with Mus musculus [5]. Besides, the concentration at 24 h in data set [6] stood at 28 ng/mL; in data set [7] it was 12 ng/g.
Consider `O=C1[C@@H](Cc2ccc(F)c(F)c2)CC[C@H](c2ccc(Cl)cc2)N1c1ccc(Cl)cc1` (relative stereo), for which the results for the Ki on Cannabinoid receptor 1 and at Cannabinoid receptor 2 [1] were 0.444 µM and 0.574 µM, respectively.
For the molecule `O=S(=O)(NCC[C@@H]1CC[C@@H](c2ccc(Cl)cc2Cl)N(c2ccc(Cl)cc2)C1)c1cccnc1`, the inhibition constant Ki at Cannabinoid receptor 1 was 0.0058 µM; at Cannabinoid receptor 2 [1] it was over 2.22 µM.
Turning to `CC(C)CNC(=O)[C@@H]1CC[C@@H](c2ccc(Cl)cc2Cl)N(c2ccc(Cl)cc2)C1`, the inhibition constant Ki is 0.033 µM at Cannabinoid receptor 1 and 1.58 µM at Cannabinoid receptor 2 [1].
As for `Fc1ccc(C[C@H]2CC[C@H](c3ccc(Cl)cc3)N(c3ccc(Cl)cc3)C2)cc1F` (relative stereo), the values for the Ki on Cannabinoid receptor 1 and at Cannabinoid receptor 2 [1] were 0.072 µM and over 1.77 µM, respectively.
`O=C(NC[C@@H]1CC[C@@H](c2ccc(Cl)cc2Cl)N(c2ccc(Cl)cc2)C1)C1CC1` had a Ki at Cannabinoid receptor 1 of 0.112 µM. The same molecule came in with an inhibition at Cannabinoid receptor 2 [8] of 25%.

The values above are taken from ChEMBL document CHEMBL1157730, “Diaryl piperidines as CB1 receptor antagonists” (Bioorg Med Chem Lett, 2010).
